The test system of series [1] is HUVEC. Nature of the series: Antiinflammatory activity against LPS-induced E-selectin protein expression in HUVEC at 2.5 to 20 ug/ml pretreated for 2 hrs before LPS challenge measured after 4 hrs by whole cell ELISA. In kind it is functional, cell-based. To be noted: Homo sapiens. In a few lines: (§1)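 Primary human umbilical cord endothelial cells (isolated by mild trypsinization, grown in M-199 with 15% heat-inactivated FCS, endothelial cell growth factor, heparin) pre-incubated 2 h with compound, then LPS ([…]) for 4 h (E-selectin) or 16 h (VCAM-1). Cells fixed with 1.0% glutaraldehyde, blocked with 3.0% milk, primary antibody overnight at 4 °C, peroxidase secondary, o-phenylenediamine substrate at pH 4.5, absorbance 490 nm.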

Series [2] deals with HUVEC. Nature of the series: Antiinflammatory activity against TNF-alpha-induced E-selectin protein expression in HUVEC at 20 ug/ml pretreated for 2 hrs before TNFalpha challenge measured after 4 hrs by flow cytometry. In kind it is functional. The following applies: Homo sapiens. The method, boiled down:
(§2)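 Endothelial cells were treated ±compound ([…]) for 2 h, then TNF-α (10 ng/mL). E-selectin was read at 4 h, ICAM-1 and VCAM-1 at 16 h. Cells were dislodged, stained with specific or control IgG antibody (30 min, 4 °C) and then FITC anti-mouse IgG. Autofluorescence was subtracted and mean fluorescence intensity taken from three independent experiments.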
A general note: Flow cytometry measures light scatter and fluorescence of single cells or particles in a stream.

The test system of series [3] is HUVEC. Put plainly: Antiinflammatory activity against TNF-alpha-induced ICAM1 protein expression in HUVEC at maximum tolerated dose pretreated for 2 hrs before TNFalpha challenge measured after 16 hrs by whole cell ELISA. In kind it is functional, Homo sapiens. The method, boiled down: (§3)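 Primary umbilical cord endothelial cells were pre-incubated 2 h with or without compound, then TNF-α (10 ng/mL) for 16 h (ICAM-1, VCAM-1) or 4 h (E-selectin). Whole-cell ELISA: glutaraldehyde fixation, milk block, primary antibody overnight at 4 °C, peroxidase secondary, OPD substrate, A490. IC50 read from %inhibition vs log concentration plots of three independent experiments. Single-level values were taken at the highest concentration giving >95% viability (MTT, 24 h).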

Series [4] deals with HUVEC. Put plainly: Antiinflammatory activity against TNF-alpha-induced ICAM1 protein expression in HUVEC at 20 ug/ml pretreated for 2 hrs before TNFalpha challenge measured after 16 hrs by flow cytometry. In kind it is functional. The following applies: Homo sapiens. The method, boiled down:
as §2

Series [5] deals with HUVEC. Nature of the series: Antiinflammatory activity against TNF-alpha-induced ICAM1 protein expression in HUVEC pretreated for 2 hrs before TNFalpha challenge measured after 16 hrs by whole cell ELISA. The format is functional, cell-based. The following applies: Homo sapiens. The method, boiled down:
as §3
A general note: ELISA stands for enzyme-linked immunosorbent assay.

For series [6], the system named is HUVEC. Nature of the series: Antiinflammatory activity against LPS-induced VCAM-1 protein expression in HUVEC pretreated for 2 hrs before LPS challenge measured after 16 hrs by whole cell ELISA. In kind it is functional, cell-based. The following applies: Homo sapiens. In a few lines:
as §1

The nature of series [7]: Antiinflammatory activity against TNF-alpha-induced VCAM-1 protein expression in HUVEC by ELISA.
Series [8] concerns HUVEC. Nature of the series: Antiinflammatory activity against TNF-alpha-induced neutrophil adhesion in HUVEC at 2.5 to 20 ug/ml pretreated for 2 hrs before TNFalpha challenge measured after 6 hrs by calorimetric analysis. In kind it is functional, Homo sapiens. The method, boiled down: (§4)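 A confluent endothelial monolayer was pretreated ±compound for 2 h, then given TNF-α (10 ng/mL) for 6 h. Neutrophils from healthy donor blood (dextran sedimentation, Ficoll-Hypaque, hypotonic RBC lysis; 6 × 10^4/well) were added for 1 h at 37 °C under static conditions. After washing, bound cells were detected with OPD/CTAB/aminotriazole substrate at A490. Mean ± SD of 3 independent experiments.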

In series [9] the test system is HUVEC. Put plainly: Antiinflammatory activity against TNF-alpha-induced VCAM-1 protein expression in HUVEC at 20 ug/ml pretreated for 2 hrs before TNFalpha challenge measured after 16 hrs by flow cytometry. In kind it is functional. To be noted: Homo sapiens. The method, boiled down:
as §2

The test system of series [10] is HUVEC. Nature of the series: Antiinflammatory activity against TNF-alpha-induced E-selectin protein expression in HUVEC at 2.5 to 20 ug/ml pretreated for 2 hrs before TNFalpha challenge measured after 4 hrs by whole cell ELISA. In kind it is functional, cell-based. To be noted: Homo sapiens. The method, boiled down:
as §3

In series [11] the test system is HUVEC. Nature of the series: Antiinflammatory activity against TNF-alpha-induced neutrophil adhesion in HUVEC pretreated for 2 hrs before TNFalpha challenge measured after 6 hrs by calorimetric analysis. The format is functional, cell-based. The following applies: Homo sapiens. In a few lines:
as §4

The nature of series [12]: Cytotoxicity against HUVEC assessed as maximum tolerated dose for >95% cell viability after 24 hrs by MTT assay. The format is cell-based. The following applies: human, HUVEC cells; read-out: MTD. In a few lines: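 Primary human umbilical vein endothelial cells (mild trypsinization), grown in M-199 with 15% heat-inactivated FCS, endothelial cell growth factor and heparin, 5% CO2. Cells attached overnight, then exposed to compounds or DMSO (0.25%) for 24 h; MTT (5 mg/mL in PBS) 4 h, formazan dissolved in DMSO, absorbance 570 nm. Also checked by trypan blue exclusion. Value is highest concentration giving >95% viability; ≥3 experiments in triplicate.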
(Formazan colour is commonly taken as a measure of viable cells.)

Series [13] deals with HUVEC. Put plainly: Antiinflammatory activity against TNF-alpha-induced VCAM-1 protein expression in HUVEC pretreated for 2 hrs before TNFalpha challenge measured after 16 hrs by whole cell ELISA. To be noted: Homo sapiens. The format is functional, cell-based. The method, boiled down:
as §3

Structures are written as SMILES. In brackets after ≈: the same amount, converted by molar mass. Activity calls are given as the source filed them. The calls are words filed in the database; no cut-off is given here. Where only a bound is given, the exact number is not on record here.

A word on the inhibition: it is how much of the control response was suppressed. One may read the IC50 as the concentration needed to halve the response being measured. `CCOC(=S)/C=C/c1cc(OC)c(OC)c(OC)c1`: the inhibition entry in [1], in [6] and in series [10] was “Active” in each case. The inhibition at 20 µg/mL in series [2], in series [4] and in series [9] was > 95% each time. For the same compound, the “inhibition (INH)” value in series [3] is listed as 95%; in [8], >95%. The values for the IC50 in series [5] and in series [7] were 10 µg/mL (≈ 35.4 µM) and 40 µM, respectively. The inhibition entry in series [5], in [11] and in series [13] was “Dose-dependent effect” in each case. The MNTC at 24 h in series [12] worked out at 20 µg/mL.

For the origin of these results see ChEMBL document CHEMBL1909575, “Novel natural product-based cinnamates and their thio and thiono analogs as potent inhibitors of cell adhesion molecules on human endothelial cells” (Eur J Med Chem, 2011).
